Molecules are shown by their SMILES.

Experiment [1] concerns the target Neuropeptide Y receptor type 5 (Homo sapiens, UniProt Q15761). Nature of the experiment: Displacement of [125]PYY from human chimeric NPY Y5 receptor expressed in CHOK1 cells. It is filed as cell-based. Conditions: cho-k1. An outline of the steps:
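Binding to human chimeric Y5 receptor expressed in CHO-K1 cells; Ki values are the average of two determinations.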

The target of experiment [2] is T1, Neuropeptide Y receptor type 5 (Rattus norvegicus) (UniProt Q63634).
T1 sequence (whole entry): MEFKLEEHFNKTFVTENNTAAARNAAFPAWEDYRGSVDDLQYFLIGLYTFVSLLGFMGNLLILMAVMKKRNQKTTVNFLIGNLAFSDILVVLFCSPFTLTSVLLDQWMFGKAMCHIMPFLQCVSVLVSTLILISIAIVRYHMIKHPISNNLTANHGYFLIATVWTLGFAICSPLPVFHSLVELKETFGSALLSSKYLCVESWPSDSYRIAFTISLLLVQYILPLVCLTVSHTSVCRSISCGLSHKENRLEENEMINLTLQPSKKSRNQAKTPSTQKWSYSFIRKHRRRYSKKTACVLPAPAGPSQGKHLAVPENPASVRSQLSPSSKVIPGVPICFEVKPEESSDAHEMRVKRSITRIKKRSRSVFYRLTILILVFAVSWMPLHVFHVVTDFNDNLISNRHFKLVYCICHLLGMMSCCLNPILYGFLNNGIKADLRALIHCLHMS
Nature of the experiment: Antagonist activity at rat NPY Y5 receptor expressed in HEK293 cells assessed as inhibition of forskolin-stimulated cAMP production. It is filed as functional, cell-based. An outline of the steps:
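HEK293 cells expressing rat NPY Y5 receptor. Functional antagonism measured as the ability to overcome NPY inhibition of forskolin-stimulated cAMP production; reported as Kb.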

For a further experiment, the system named is Rattus norvegicus. Nature of the experiment: Blockade of D-Trp[34]-NPY-induced food intake in po dosed rat. It is filed as functional.

Neuropeptide Y receptor type 5, sequence (Q15761 whole entry, looked up): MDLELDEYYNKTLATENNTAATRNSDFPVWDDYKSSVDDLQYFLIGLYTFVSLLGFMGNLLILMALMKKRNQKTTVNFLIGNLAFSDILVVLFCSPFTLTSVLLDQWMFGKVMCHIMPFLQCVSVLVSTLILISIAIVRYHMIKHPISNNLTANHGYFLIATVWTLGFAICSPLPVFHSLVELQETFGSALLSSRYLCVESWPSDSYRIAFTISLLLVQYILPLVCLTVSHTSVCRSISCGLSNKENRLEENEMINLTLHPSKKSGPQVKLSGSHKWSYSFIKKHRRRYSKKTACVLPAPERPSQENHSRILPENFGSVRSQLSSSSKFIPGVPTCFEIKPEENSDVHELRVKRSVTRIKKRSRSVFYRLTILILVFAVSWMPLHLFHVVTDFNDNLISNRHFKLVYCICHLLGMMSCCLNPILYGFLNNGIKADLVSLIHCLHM

The Ki is a dissociation constant, usually derived from enzyme kinetics or from competition with a known ligand. `CCS(=O)(=O)N1CCC(N(C)C(=O)NC2CCN(c3cc(F)cc(F)c3)CC2)CC1` came in with a Ki in experiment [1] of 2.8 nM.

In experiment [1], `CC(=O)N1CCC(N(C)C(=O)NC2CCN(c3cc(F)cc(F)c3)CC2)CC1` came in with a Ki of 7.4 nM. This Ki lies about 2.6-fold higher than the previous one.

In the case of `CC(C)C(=O)N1CCC(N(C)C(=O)NC2CCN(c3cc(F)cc(F)c3)CC2)CC1`, in experiment [1], the Ki was 2.6 nM.

Compound `CN(C(=O)NC1CCN(c2cccnc2)CC1)C1CCN(S(C)(=O)=O)CC1` returned a Ki in experiment [1] of 405 nM.

`CC(=O)N1CCC(N(C)C(=O)N[C@H]2CC[C@@H](c3ccccc3)CC2)CC1` returned an inhibition constant (Ki) in experiment [1] of over 1000 nM.

Take `CN(C(=O)NC1CCN(c2cccc(Br)c2)CC1)C1CCN(S(C)(=O)=O)CC1`: the Ki in experiment [1] was 8.8 nM. This lies in the single-digit nanomolar range.

`CN(C(=O)NC1CCN(c2ccccc2F)CC1)C1CCN(S(C)(=O)=O)CC1` returned an inhibition constant (Ki) in experiment [1] of 88 nM.

The compound `CN(C(=O)NC1CCN(c2ccc(Br)cc2)CC1)C1CCN(S(C)(=O)=O)CC1` gave an inhibition constant Ki in experiment [1] of 819 nM.

On to `CCCC(=O)N1CCC(N(C)C(=O)NC2CCN(c3cc(F)cc(F)c3)CC2)CC1`, for which, in experiment [1], affinity was put at a Ki of 5.9 nM.

As to `CC(C)S(=O)(=O)N1CCC(N(C)C(=O)NC2CCN(c3cc(F)cc(F)c3)CC2)CC1`, in experiment [1], the affinity, expressed as Ki, was 3.2 nM.

Regarding `CN(C(=O)NC1CCN(c2cccc(C#N)c2)CC1)C1CCN(S(C)(=O)=O)CC1`, in experiment [1], affinity was put at a Ki of 27 nM.

For `CCCC(=O)N1CCC(N(C)C(=O)N[C@H]2CC[C@H](c3cc(F)cc(F)c3)CC2)CC1` (stereo in doubt; 21h), the affinity in experiment [1], expressed as Ki, was 2.4 nM. This Ki is about 11-fold lower than that of the compound before.

Consider `CC(=O)N1CCC(N(C)C(=O)N[C@H]2CC[C@H](c3ccccc3)CC2)CC1`, for which the Ki in experiment [1] was found to be 59 nM.

In experiment [1], `CN(C(=O)NC1CCN(c2cccc(Cl)c2)CC1)C1CCN(S(C)(=O)=O)CC1` came in with a Ki of 13 nM.

Regarding `CN(C(=O)NC1CCN(c2ccc(Cl)c(Cl)c2)CC1)C1CCN(S(C)(=O)=O)CC1`, the affinity in experiment [1], expressed as Ki, was 48 nM. This Ki is about 3.7-fold higher than that of the compound before.

In turn, `CCC(=O)N1CCC(N(C)C(=O)N[C@H]2CC[C@H](c3cc(F)cc(F)c3)CC2)CC1` came in with an inhibition constant (Ki) in experiment [1] of 1.5 nM. Compared with the last compound, the Ki is about 32-fold lower.

The compound `CCC(=O)N1CCC(N(C)C(=O)NC2CCN(c3cc(F)cc(F)c3)CC2)CC1` returned a Ki in experiment [1] of 6.3 nM.

Usually Kb stands for the affinity of an antagonist, worked out from how it opposes an agonist. Usually ED50 stands for the midpoint of the dose-response relation. Low values mean an effect at a small dose, high ones a need for a large dose. Compound `CN(C(=O)Nc1ccc(-c2cc(F)cc(F)c2)cc1)C1CCN(S(C)(=O)=O)CC1` displayed an inhibition constant (Ki) in experiment [1] of 0.4 nM. In experiment [2], the Kb came to 0.4 nM. Besides, the ED50 in the experiment on Rattus norvegicus turned out to be 0.4 mg/kg.

As for `CN(C(=O)NC1CCN(c2ccc(F)cc2)CC1)C1CCN(S(C)(=O)=O)CC1`, the Ki in experiment [1] was found to be 799 nM.

The compound `Cc1ccccc1N1CCC(NC(=O)N(C)C2CCN(S(C)(=O)=O)CC2)CC1` returned a Ki in experiment [1] of 52 nM. Against the preceding compound, the Ki is about 15-fold lower.

Regarding `CN(C(=O)N[C@H]1CC[C@@H](c2ccccc2)CC1)C1CCN(S(C)(=O)=O)CC1`, the Ki in experiment [1] is 500 nM.

For `CN(C(=O)NC1CCN(c2ccc(F)c(F)c2)CC1)C1CCN(S(C)(=O)=O)CC1`, the affinity in experiment [1], expressed as Ki, was 312 nM.

Consider `CN(C(=O)NC1CCN(c2ccc(F)c(Cl)c2)CC1)C1CCN(S(C)(=O)=O)CC1`, for which the inhibitory constant (Ki) in experiment [1] amounted to 160 nM.

On to `CN(C(=O)NC1CCN(c2cc(Cl)cc(Cl)c2)CC1)C1CCN(S(C)(=O)=O)CC1`, for which, in experiment [1], the Ki is 1.1 nM.

As to `CCCS(=O)(=O)N1CCC(N(C)C(=O)NC2CCN(c3cc(F)cc(F)c3)CC2)CC1`, the inhibitory constant (Ki) in experiment [1] was 3.4 nM.

`CN(C(=O)NC1CCN(c2ccccc2)CC1)C1CCN(S(C)(=O)=O)CC1` came in with an inhibition constant Ki in experiment [1] of 303 nM.

For the compound `CCS(=O)(=O)N1CCC(N(C)C(=O)N[C@H]2CC[C@H](c3cc(F)cc(F)c3)CC2)CC1`, the Ki in experiment [1] was 0.75 nM.

In experiment [1], `CN(C(=O)N[C@H]1CC[C@H](c2ccccc2)CC1)C1CCN(S(C)(=O)=O)CC1` had a Ki of 52 nM.

The compound `CC(=O)c1cccc(N2CCC(NC(=O)N(C)C3CCN(S(C)(=O)=O)CC3)CC2)c1` registered a Ki in experiment [1] of 164 nM. This Ki lies about 3.2-fold higher than the previous one.

Regarding `CN(C(=O)N[C@H]1CC[C@H](c2cc(F)cc(F)c2)CC1)C1CCN(S(C)(=O)=O)CC1`, the inhibition constant (Ki) in experiment [1] was 1.2 nM.

Regarding `CN(C(=O)NC1CCN(c2cc(F)cc(F)c2)CC1)C1CCN(S(C)(=O)=O)CC1`, in experiment [1], the affinity, expressed as Ki, was 3.2 nM.

In experiment [1], `CN(C(=O)NC1CCN(c2ccc(Cl)cc2)CC1)C1CCN(S(C)(=O)=O)CC1` returned a Ki of 130 nM.

Turning to `COc1cccc(N2CCC(NC(=O)N(C)C3CCN(S(C)(=O)=O)CC3)CC2)c1`, the Ki in experiment [1] is 311 nM. This Ki lies about 2.4-fold higher than the previous one.

`CN(C(=O)NC1CCN(c2cccc(F)c2)CC1)C1CCN(S(C)(=O)=O)CC1` returned an inhibition constant Ki in experiment [1] of 35 nM.

In turn, `CCCC(=O)N1CCC(N(C)C(=O)N[C@H]2CC[C@H](c3cc(F)cc(F)c3)CC2)CC1` (stereo in doubt; 21e) returned a Ki in experiment [1] of 2 nM. Against the preceding compound, the Ki is about 18-fold lower.

Regarding `Cc1cccc(N2CCC(NC(=O)N(C)C3CCN(S(C)(=O)=O)CC3)CC2)c1`, the Ki in experiment [1] came to 20 nM.

(Values after ChEMBL document CHEMBL1143109, “Discovery of novel orally active ureido NPY Y5 receptor antagonists” (Bioorg Med Chem Lett, 2008).)
